Measured values pooled from the literature.
Lines come from different studies, so protocols differ.
Effect on: enzyme activity
Action: inhibitor
TcPGFS: TcPGFS (Trypanosoma cruzi, UniProt Q8I6L9)
Rps6ka1: Ribosomal protein S6 kinase alpha-1 (Rps6ka1, Rattus norvegicus, UniProt Q63531)
MARK2: Serine/threonine-protein kinase MARK2 (MARK2, Homo sapiens, UniProt Q7KZI7)
HIPK4: Homeodomain-interacting protein kinase 4 (HIPK4, Homo sapiens, UniProt Q8NE63)

CC1(C)CCC2=C(O1)c1ccccc1C(=O)C2=O — remaining activity (TcPGFS; 200 µM): 86%
CCCOc1ccc(OC)c(F)c1C(=O)c1ccc(C(=O)N[C@@H]2CNC[C@H]2NC(=O)c2ccc3[nH]ncc3c2)cc1 — remaining activity (Rps6ka1; 0.5 µM): 77%
Cc1nn(CC(F)(F)F)cc1Nc1nccc(NCc2ccc(S(N)(=O)=O)cc2)n1 — remaining activity (MARK2; radiometric; 1 µM): 108%
COc1cc(Cl)c(C(=O)N[C@@H](CN[C@H]2CC[C@@H](N)CC2)Cc2ccc(C#N)cc2)cc1-c1ccc(CN[C@H](C)c2ccc(C)cc2)o1 — remaining activity (Cyclin-dependent kinase-like 2 (CDKL2, Homo sapiens, UniProt Q92772); 1 µM): 93%
O=C(O)c1ccc2c(c1)nc(Nc1ccc(Cl)cc1)c1ccncc12 — remaining activity (HIPK4; radiometric; 1 µM): 116%
Cc1ccc(C(=O)Nc2ccc(CN3CCN(C)CC3)c(C(F)(F)F)c2)cc1C#Cc1cnc2cccnn12 — remaining activity (Wee1-like protein kinase 2 (WEE2, Homo sapiens, UniProt P0C1S8); 23.5 nM): 96%
O=C(O)c1ccc2c(c1)nc(NCCc1cccc(Cl)c1)c1ncncc12 — remaining activity (HIPK4; radiometric; 1 µM): 53%
NS(=O)(=O)c1ccc(CNc2ccnc(Nc3cccc(CN4CCOCC4)c3)n2)cc1 — remaining activity (MARK2; radiometric; 1 µM): 102%
COc1cccc(CCNc2nc3cc(C(=O)O)ccc3c3cncnc23)c1 — remaining activity (HIPK4; radiometric; 1 µM): 135%
Cc1cnc(NC2CCOCC2)nc1-n1cnc(C(=O)NC(CN)c2cc(F)cc(Cl)c2)c1 (stereo not drawn) — remaining activity (Rps6ka1; radiometric; 1 µM): 53%
N#Cc1cccc(Nc2nc3cc(C(=O)O)ccc3c3cncnc23)c1 — remaining activity (HIPK4; radiometric; 1 µM): 35%
CC1CS(=O)(=O)CCN1/N=C/c1ccc([N+](=O)[O-])o1 (stereo not drawn) — remaining activity (TcPGFS; 200 µM): 6%
